# Laboratory results as given in PMC6858491 (ACS chemical biology, 2019).
# Test system: Jurkat cells
# Experiment: Apoptotic protection assay
# Assay type: cell-based
# Settings: 20 µM inhibitor for 3 h before 10 ng/mL MegaFasL, CellTiter-Glo
# Procedure, shortened: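 Jurkat A3 cells were grown near confluence (10% FBS, pen/strep/glutamine, 37 °C, 5% CO2), resuspended in fresh medium, and plated at 10,000 cells/well. They were then given test compound (20 µM, or a concentration series with 30 min pretreatment) or DMSO vehicle, for set times before or after 10 ng/mL MegaFasL. Viability was read by CellTiter-Glo 3 h after induction.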
substance,measurement,value
Z-D^ME^MVD^M-FMK [0^M],protection from extrinsic apoptosis (cellular viability),able to preserve cellular viability
